Values joined by “and” are separate entries in the source; they are usually repeats but may differ in a detail not shown here. Identical values can stand only once.
How the values were obtained:
CH1 [1] = test: cytotoxicity against CH1cisR cells incubated for 24 hr in MTT assay; assay type: functional, cell-based, Homo sapiens
Method in brief: (§1)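 Cisplatin-sensitive/resistant ovarian cancer line pairs; platinum complexes dissolved in 10 mM NaClO4 in water (1 mg/mL stock, fresh), added to cultures at final 0–200 μM for 24 h. Survival by MTT, absorbance at 520 nm; IC50 (concentration giving 50% cell killing) taken from % survival vs concentration curves. Quadruplicate experiments.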

CH1 [2] = test: cytotoxicity against CH1 cells incubated for 24 hr in MTT assay.; assay type: functional, cell-based, Homo sapiens; method in brief: as §1
41M [3] = test: cytotoxicity against 41McisR cells incubated for 24 hr in MTT assay; assay type: functional, cell-based, Homo sapiens; method in brief: as §1
A2780 = test: cytotoxicity against A2780 cells incubated for 24 hr in MTT assay.; assay type: functional, cell-based, Homo sapiens; method in brief: as §1
41M [4] = test: cytotoxicity against 41M cells incubated for 24 hr in MTT assay.; assay type: functional, cell-based, Homo sapiens; method in brief: as §1
A2780cisR [5] = test: cytotoxicity against A2780cisR cells incubated for 24 hr in MTT assay; assay type: functional, cell-based, Homo sapiens; method in brief: as §1
[6] = Resistant factor was measured as IC50 41M/ IC50 41McisR; assay type: functional
[7] = Resistant factor was measured as IC50 CH1/ IC50 CH1cisR; assay type: functional
A2780cisR [8] = test: Resistant factor was measured as […]; assay type: functional, cell-based

## CISPLATIN [listing 1 of 2 here]
CH1 [1]
  IC50: 23 µM
CH1 [2]
  IC50: 6 µM
41M [3]
  IC50: 107 µM
A2780
  IC50: 2.2 µM
41M [4]
  IC50: 26 µM
A2780cisR [5]
  IC50: 38 µM

## CISPLATIN [listing 2 of 2 here]
[6]
  RF: 4.1
[7]
  RF: 3.8
A2780cisR [8]
  RF: 17.3

## TRANSPLATIN
CH1 [1]
  IC50: > 200 µM
CH1 [2]
  IC50: > 200 µM
41M [3]
  IC50: > 200 µM
A2780
  IC50: > 200 µM
41M [4]
  IC50: > 200 µM
A2780cisR [5]
  IC50: > 200 µM

## trans-ptcl2(IPA)(pz) [listing 1 of 2 here]
CH1 [1]
  IC50: 50 µM
CH1 [2]
  IC50: 10 µM
41M [3]
  IC50: 122 µM
A2780
  IC50: 14 µM
41M [4]
  IC50: 38 µM
A2780cisR [5]
  IC50: 30 µM

## trans-ptcl2(IPA)(pz) [listing 2 of 2 here]
[6]
  RF: 3.2
[7]
  RF: 5
A2780cisR [8]
  RF: 2.1

## trans-ptcl2(NH3)(pz) [listing 1 of 2 here]
CH1 [1]
  IC50: 34 µM and 56 µM
CH1 [2]
  IC50: 12 µM and 28 µM
41M [3]
  IC50: 155 µM and 112 µM
A2780
  IC50: 5 µM and 10 µM
41M [4]
  IC50: 52 µM and 46 µM
A2780cisR [5]
  IC50: 44 µM and 25 µM

## trans-ptcl2(NH3)(pz) [listing 2 of 2 here]
[6]
  RF: 3 and 2.4
[7]
  RF: 2.8 and 2

## trans-ptcl2(n-butyl amine)(pz) [listing 1 of 2 here]
CH1 [1]
  IC50: 19 µM
CH1 [2]
  IC50: 17 µM
41M [3]
  IC50: 48 µM
A2780
  IC50: 16 µM
41M [4]
  IC50: 32 µM
A2780cisR [5]
  IC50: 28 µM

## trans-ptcl2(n-butyl amine)(pz) [listing 2 of 2 here]
[6]
  RF: 1.5
[7]
  RF: 1.1
A2780cisR [8]
  RF: 1.8

## trans-ptcl2(picoline)(pz) [listing 1 of 2 here]
CH1 [1]
  IC50: 42 µM
CH1 [2]
  IC50: 16 µM
41M [3]
  IC50: 147 µM
A2780
  IC50: 10 µM
41M [4]
  IC50: 45 µM
A2780cisR [5]
  IC50: 24 µM

## trans-ptcl2(picoline)(pz) [listing 2 of 2 here]
[6]
  RF: 3.3
[7]
  RF: 2.6
A2780cisR [8]
  RF: 2.4

## trans-ptcl2(pip)(pz) [listing 1 of 2 here]
CH1 [1]
  IC50: 85 µM
CH1 [2]
  IC50: 22 µM
41M [3]
  IC50: 118 µM
A2780
  IC50: 18 µM
41M [4]
  IC50: 37 µM
A2780cisR [5]
  IC50: 64 µM

## trans-ptcl2(pip)(pz) [listing 2 of 2 here]
[6]
  RF: 3.2
[7]
  RF: 3.9
A2780cisR [8]
  RF: 3.6

Source: ChEMBL document CHEMBL1135652, “Novel soluble cationic trans-diaminedichloroplatinum(II) complexes that are active against cisplatin resistant ovarian cancer cell lines” (J Med Chem, 2002)
